The values that follow come from publication PMC4363178 (Biochemical and biophysical research communications, 2015).

Test [1] addresses T1, PDZ1 of mouse ZO2 (M-ZO2PDZ1) (Mus musculus, UniProt Q9Z0U1).
T1 sequence (Q9Z0U1 1-102): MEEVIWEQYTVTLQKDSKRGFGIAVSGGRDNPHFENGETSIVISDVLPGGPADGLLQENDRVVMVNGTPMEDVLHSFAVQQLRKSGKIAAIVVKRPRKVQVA
The experiment in a line: NMR titration. It counts as binding. The settings on record: for Decrease of chemical shift change of R87 relative to wild-type Cln1-C: same concentration of wild-type Cln1-C, stated jointly for the two mutants. In short, it runs like this:
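His-tag-cleaved mouse ZO2 PDZ1 from E. coli BL21(DE3), 15N-labelled in M9 medium, at 0.1 mM in pH 5.2 buffer (50mM phosphate, 50mM NaCl, 0.2mM EDTA). Unmodified peptides (>95% pure; 50 mM stock) were added stepwise up to 12:1 peptide:protein, with ≤10% total dilution. A 1H-15N HSQC was recorded at each point at 600 MHz and 298K. Composite shift = {[δHN]^2 + [0.17 δN]^2}^1/2.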

In test [2] the target is PDZ1 domain of mouse ZO2 (M-ZO2PDZ1) (mouse) (UniProt Q9Z0U1). The test is described as follows: NMR titration.

Peptide text beside a SMILES is read from it.

PDZ1 domain of mouse ZO2 (M-ZO2PDZ1) (mouse), sequence (Q9Z0U1 1-104): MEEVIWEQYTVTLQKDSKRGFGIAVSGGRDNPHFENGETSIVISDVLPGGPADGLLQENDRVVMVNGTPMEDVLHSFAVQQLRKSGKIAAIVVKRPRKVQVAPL

One may read the Kd as the constant that tells how readily two partners part at equilibrium. A lower Kd goes with tighter binding. With `C[C@H](NC(=O)[C@H](Cc1ccc(O)cc1)NC(=O)[C@H](CC(=O)O)NC(=O)[C@H](CCCCN)NC(=O)CNC(=O)[C@H](CO)NC(=O)[C@H](CO)NC(=O)[C@@H]1CCCN1)C(=O)O` [Cln1-C-YA] (H-PSSGKDYA-OH), in test [1], the equilibrium dissociation constant (Kd) worked out at 500 ± 250 µM.
Still for that read-out and setting: under `CC[C@H](C)[C@H](N)C(=O)N[C@@H](CC(C)C)C(=O)N[C@@H](CCCNC(=N)N)C(=O)N[C@@H](CCCCN)C(=O)N[C@@H](CCCNC(=N)N)C(=O)N[C@@H](CCC(=O)O)C(=O)N[C@@H](Cc1ccc(O)cc1)C(=O)N[C@H](C(=O)O)C(C)C` [PMP22-YV] (H-ILRKREYV-OH) stands 150 ± 50 µM.
With PSSGKDAA [Cln1-C-AA], the “Decrease of chemical shift change of R87 relative to wild-type Cln1-C” value in test [1] stood at 22 fold.
As for PSSGKDVY [Cln1-C-VY], in test [1], the “Decrease of chemical shift change of R87 relative to wild-type Cln1-C” value is given as 22 fold.
In the case of “mutant PMP22 C-terminal peptide PMP22-M1 (ILRKREYV)”, the Kd in test [2] came out at 150 µM.
